Columns and labels:
[1] = target: Insulin receptor-related protein (Homo sapiens) (UniProt P14616); test: Inhibition of IRR assessed as remaining enzyme activity at 3 uM relative to DMSO
Method in brief: (§1)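 Dundee kinase panel, radiometric: [γ-33P]ATP (800 cpm/pmol) at 5, 20 or 50 μM, at or below each kinase's ATP Km; 10 mM magnesium acetate; robotic, room temperature, 30 min. Reactions started with MgATP, stopped with orthophosphoric acid, spotted onto P81 filters. Inhibitor tested at a single concentration; mean % activity of duplicates relative to DMSO control.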

[2] = target: T1, Ephrin type-B receptor 4 (Homo sapiens, UniProt P54760); test: Inhibition of EphB4 by [gamma33-P]ATP based assay
T1 sequence (P54760 whole entry): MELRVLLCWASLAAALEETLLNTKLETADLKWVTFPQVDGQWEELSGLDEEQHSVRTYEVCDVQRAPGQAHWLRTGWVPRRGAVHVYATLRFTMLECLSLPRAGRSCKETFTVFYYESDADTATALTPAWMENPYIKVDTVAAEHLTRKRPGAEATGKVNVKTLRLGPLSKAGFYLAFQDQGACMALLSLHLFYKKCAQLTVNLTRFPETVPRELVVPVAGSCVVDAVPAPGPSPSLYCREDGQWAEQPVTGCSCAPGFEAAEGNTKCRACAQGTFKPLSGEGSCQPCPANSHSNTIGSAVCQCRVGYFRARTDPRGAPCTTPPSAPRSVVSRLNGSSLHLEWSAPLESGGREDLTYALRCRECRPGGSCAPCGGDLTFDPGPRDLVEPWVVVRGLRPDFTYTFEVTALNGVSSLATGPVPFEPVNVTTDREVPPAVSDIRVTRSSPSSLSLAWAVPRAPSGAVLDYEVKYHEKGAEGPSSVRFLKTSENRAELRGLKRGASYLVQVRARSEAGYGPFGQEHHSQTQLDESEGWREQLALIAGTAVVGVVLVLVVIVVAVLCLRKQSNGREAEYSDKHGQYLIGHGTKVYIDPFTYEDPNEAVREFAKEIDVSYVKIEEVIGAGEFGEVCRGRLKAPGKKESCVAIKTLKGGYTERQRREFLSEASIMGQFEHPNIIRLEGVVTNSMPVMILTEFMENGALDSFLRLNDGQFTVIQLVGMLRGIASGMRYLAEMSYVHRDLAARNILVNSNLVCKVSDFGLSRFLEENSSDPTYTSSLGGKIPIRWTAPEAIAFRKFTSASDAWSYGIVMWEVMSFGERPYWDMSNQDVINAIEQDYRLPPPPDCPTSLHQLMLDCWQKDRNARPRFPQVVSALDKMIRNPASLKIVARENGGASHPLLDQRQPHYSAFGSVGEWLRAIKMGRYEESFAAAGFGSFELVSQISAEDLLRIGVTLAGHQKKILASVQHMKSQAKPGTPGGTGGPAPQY

[3] = target: Serine/threonine-protein kinase Chk1 (Homo sapiens) (UniProt O14757); test: Inhibition of CHK1 assessed as remaining enzyme activity at 3 uM relative to DMSO; method in brief: as §1
[4] = target: Protein kinase C alpha type (Homo sapiens) (UniProt P17252); test: Inhibition of PKCalpha assessed as remaining enzyme activity at 3 uM relative to DMSO
[5] = target: Rho-associated protein kinase 2 (Homo sapiens) (UniProt O75116); test: Inhibition of ROCK2 assessed as remaining enzyme activity at 3 uM relative to DMSO
Sequence of Rho-associated protein kinase 2 (Homo sapiens) (O75116 whole entry, looked up): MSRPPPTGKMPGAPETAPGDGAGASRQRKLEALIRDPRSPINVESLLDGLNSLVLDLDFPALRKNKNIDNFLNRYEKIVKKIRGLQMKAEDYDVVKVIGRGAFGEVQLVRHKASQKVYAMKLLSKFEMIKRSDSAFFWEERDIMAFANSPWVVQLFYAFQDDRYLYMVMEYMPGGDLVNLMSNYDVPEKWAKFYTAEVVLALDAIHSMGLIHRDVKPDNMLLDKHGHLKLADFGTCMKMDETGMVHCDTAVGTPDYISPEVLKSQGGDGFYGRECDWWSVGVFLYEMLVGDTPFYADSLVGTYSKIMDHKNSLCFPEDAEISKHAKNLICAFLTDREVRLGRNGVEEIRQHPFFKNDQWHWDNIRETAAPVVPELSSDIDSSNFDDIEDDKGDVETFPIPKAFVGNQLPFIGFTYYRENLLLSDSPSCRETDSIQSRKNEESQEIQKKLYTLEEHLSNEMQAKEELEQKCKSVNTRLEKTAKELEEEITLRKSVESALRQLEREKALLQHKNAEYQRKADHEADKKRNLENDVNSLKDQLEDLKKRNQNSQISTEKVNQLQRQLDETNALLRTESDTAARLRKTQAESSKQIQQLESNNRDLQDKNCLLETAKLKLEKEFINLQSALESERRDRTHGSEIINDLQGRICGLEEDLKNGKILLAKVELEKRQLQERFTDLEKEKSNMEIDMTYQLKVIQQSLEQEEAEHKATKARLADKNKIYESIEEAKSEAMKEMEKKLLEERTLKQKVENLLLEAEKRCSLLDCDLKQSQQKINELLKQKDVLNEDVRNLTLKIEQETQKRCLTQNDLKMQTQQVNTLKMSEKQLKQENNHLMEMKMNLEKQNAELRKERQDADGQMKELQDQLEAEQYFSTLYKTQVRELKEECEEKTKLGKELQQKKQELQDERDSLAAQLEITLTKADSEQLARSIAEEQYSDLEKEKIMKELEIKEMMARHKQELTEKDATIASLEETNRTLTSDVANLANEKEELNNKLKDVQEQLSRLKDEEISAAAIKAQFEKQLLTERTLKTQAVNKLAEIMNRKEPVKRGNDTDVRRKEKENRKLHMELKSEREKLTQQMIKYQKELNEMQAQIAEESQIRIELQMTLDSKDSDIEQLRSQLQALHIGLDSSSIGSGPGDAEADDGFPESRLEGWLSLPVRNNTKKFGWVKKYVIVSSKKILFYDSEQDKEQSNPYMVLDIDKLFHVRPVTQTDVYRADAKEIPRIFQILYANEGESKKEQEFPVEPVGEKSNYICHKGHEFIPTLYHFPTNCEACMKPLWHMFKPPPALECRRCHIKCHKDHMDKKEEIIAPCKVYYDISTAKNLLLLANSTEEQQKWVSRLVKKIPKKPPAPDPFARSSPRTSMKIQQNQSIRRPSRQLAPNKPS

[6] = target: Serine/threonine-protein kinase TBK1 (Homo sapiens) (UniProt Q9UHD2); test: Inhibition of TBK1 assessed as remaining enzyme activity at 3 uM relative to DMSO
[7] = target: MAP/microtubule affinity-regulating kinase 3 (Homo sapiens) (UniProt P27448); test: Inhibition of MARK3 assessed as remaining enzyme activity at 3 uM relative to DMSO
Method in brief: (§2)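 Radiometric kinase assay run robotically at room temperature for 30 min. Contained 10 mM magnesium acetate and [γ-33P]ATP (800 cpm/pmol) at 5, 20 or 50 μM, chosen per kinase to be at or below its ATP Km. Reactions were started with MgATP, stopped with orthophosphoric acid and spotted onto P81 filters. Result is mean % activity of duplicates at one inhibitor concentration versus DMSO control.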

[8] = target: Serine/threonine-protein kinase PAK 5 (Homo sapiens) (UniProt Q9P286); test: Inhibition of PAK5 assessed as remaining enzyme activity at 3 uM relative to DMSO; method in brief: as §2
[9] = target: T1, Ephrin type-B receptor 4; test: Inhibition of EphB4 assessed as blockade of synthetic substrate phosphorylation by FRET assay
[10] = target: ALK tyrosine kinase receptor (Homo sapiens) (UniProt Q9UM73); test: Binding affinity to ALK assessed as percentage of kinase remaining bound to the bead at 1 uM by T7 phage display based binding assay
Sequence of ALK tyrosine kinase receptor (Homo sapiens) (Q9UM73 19-1620 limits assumed): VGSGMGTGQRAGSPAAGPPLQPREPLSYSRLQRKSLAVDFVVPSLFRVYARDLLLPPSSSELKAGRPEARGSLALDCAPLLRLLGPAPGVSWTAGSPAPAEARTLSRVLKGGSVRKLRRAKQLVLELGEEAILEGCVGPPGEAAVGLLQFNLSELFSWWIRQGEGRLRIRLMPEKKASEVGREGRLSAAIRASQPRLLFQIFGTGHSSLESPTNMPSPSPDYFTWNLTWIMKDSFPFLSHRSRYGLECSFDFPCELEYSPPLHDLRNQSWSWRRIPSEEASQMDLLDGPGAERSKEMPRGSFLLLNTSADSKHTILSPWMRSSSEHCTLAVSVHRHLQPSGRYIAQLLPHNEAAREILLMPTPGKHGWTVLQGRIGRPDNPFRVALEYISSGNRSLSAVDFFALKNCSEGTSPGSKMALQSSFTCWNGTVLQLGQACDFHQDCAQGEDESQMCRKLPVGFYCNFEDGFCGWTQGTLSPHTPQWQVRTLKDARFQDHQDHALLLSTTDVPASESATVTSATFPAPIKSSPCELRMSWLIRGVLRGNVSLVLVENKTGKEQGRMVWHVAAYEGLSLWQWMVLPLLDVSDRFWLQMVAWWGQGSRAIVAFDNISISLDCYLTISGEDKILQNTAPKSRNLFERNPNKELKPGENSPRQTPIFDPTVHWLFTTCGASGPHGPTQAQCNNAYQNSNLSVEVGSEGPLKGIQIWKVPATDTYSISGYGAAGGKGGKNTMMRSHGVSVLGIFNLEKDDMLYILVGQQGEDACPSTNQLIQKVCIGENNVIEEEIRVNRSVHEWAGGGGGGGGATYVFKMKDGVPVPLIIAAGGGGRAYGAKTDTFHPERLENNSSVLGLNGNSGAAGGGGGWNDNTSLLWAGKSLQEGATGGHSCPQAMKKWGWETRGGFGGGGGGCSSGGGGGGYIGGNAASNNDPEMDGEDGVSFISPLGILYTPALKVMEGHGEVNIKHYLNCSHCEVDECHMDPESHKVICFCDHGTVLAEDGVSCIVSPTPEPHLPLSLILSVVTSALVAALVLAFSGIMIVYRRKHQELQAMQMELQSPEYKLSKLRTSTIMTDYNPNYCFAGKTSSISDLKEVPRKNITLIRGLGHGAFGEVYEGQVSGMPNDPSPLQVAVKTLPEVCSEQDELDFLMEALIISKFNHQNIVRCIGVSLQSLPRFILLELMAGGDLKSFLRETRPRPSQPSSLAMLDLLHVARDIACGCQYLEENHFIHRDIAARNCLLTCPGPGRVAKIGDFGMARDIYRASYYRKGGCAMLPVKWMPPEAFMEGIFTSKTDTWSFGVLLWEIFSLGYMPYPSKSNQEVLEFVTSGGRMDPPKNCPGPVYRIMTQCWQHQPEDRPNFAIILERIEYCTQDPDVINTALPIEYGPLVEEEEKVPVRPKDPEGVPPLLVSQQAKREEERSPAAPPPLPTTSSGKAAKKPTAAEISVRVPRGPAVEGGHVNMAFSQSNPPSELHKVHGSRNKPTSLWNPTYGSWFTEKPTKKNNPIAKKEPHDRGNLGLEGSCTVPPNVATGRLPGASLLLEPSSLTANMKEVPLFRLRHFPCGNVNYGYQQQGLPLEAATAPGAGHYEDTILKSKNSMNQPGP
Method in brief: (§3)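 Competition binding assay run by a contract lab. Each kinase was expressed as a fusion to T7 phage, full-length for small kinases and catalytic domain for large ones. Phage were mixed with an immobilized known kinase inhibitor on streptavidin magnetic beads and with test compound at a single 1 μM. Kinase/phage still bound to the beads was quantified by qPCR and expressed as % of DMSO control.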

[11] = target: Mitogen-activated protein kinase 15 (Homo sapiens) (UniProt Q8TD08); test: Inhibition of ERK8 assessed as remaining enzyme activity at 1 uM relative to DMSO; method in brief: as §1
[12] = target: Maternal embryonic leucine zipper kinase (Homo sapiens) (UniProt Q14680); test: Inhibition of MELK assessed as remaining enzyme activity at 1 uM relative to DMSO; method in brief: as §2
Sequence of Maternal embryonic leucine zipper kinase (Homo sapiens) (Q14680 whole entry, looked up): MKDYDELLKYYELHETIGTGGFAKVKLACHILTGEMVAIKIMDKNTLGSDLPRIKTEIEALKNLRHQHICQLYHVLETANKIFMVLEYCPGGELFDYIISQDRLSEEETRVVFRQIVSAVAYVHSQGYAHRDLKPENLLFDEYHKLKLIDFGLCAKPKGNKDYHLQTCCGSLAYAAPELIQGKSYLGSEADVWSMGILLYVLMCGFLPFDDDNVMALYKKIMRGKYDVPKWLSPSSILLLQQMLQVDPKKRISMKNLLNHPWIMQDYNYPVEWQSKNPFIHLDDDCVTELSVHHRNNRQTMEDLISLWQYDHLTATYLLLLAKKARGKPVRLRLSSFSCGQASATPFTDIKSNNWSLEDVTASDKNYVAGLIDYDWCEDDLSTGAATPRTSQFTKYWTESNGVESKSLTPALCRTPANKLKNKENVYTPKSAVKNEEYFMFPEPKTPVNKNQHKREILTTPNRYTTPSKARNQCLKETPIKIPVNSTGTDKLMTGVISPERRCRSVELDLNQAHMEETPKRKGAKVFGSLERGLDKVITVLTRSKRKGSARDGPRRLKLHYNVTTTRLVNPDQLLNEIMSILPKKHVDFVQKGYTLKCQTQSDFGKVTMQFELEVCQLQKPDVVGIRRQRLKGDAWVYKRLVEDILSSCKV

[13] = target: Dual specificity tyrosine-phosphorylation-regulated kinase 3 (Homo sapiens) (UniProt O43781); test: Inhibition of DYRK3 assessed as remaining enzyme activity at 1 uM relative to DMSO
Method in brief: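 Radiometric kinase assay run robotically at room temperature for 30 min, linear in time and enzyme. Conditions: 10 mM magnesium acetate, [γ-33P]ATP (800 cpm/pmol) at 5, 20 or 50 μM per kinase, at or below its ATP Km. Started with MgATP and stopped with orthophosphoric acid, then spotted on P81 filters. Reported as mean % activity of duplicates versus DMSO controls.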

[14] = target: Ephrin type-A receptor 1 (Homo sapiens, UniProt P21709); test: Inhibition of EphA1 by [gamma33-P]ATP based assay
[15] = target: Serine/threonine-protein kinase NLK (Homo sapiens) (UniProt Q9UBE8); test: Binding affinity to NLK assessed as percentage of kinase remaining bound to the bead at 1 uM by T7 phage display based binding assay; method in brief: as §3
Sequence of Serine/threonine-protein kinase NLK (Homo sapiens) (Q9UBE8 whole entry): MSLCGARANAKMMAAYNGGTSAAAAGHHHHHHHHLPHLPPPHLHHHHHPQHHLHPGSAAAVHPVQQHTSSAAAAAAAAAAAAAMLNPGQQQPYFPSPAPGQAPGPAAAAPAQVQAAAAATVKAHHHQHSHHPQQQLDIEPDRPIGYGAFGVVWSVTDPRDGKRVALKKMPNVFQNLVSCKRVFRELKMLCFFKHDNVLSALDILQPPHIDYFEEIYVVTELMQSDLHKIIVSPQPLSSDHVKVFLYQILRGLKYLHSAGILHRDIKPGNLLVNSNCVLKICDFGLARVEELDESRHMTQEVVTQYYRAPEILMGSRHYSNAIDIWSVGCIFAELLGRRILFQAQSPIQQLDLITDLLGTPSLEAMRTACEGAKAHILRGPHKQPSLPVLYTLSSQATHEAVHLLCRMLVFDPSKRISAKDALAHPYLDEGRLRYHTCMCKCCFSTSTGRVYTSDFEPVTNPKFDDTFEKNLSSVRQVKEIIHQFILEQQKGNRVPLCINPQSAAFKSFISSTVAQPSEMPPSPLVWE

[16] = target: Myosin light chain kinase, smooth muscle (Homo sapiens) (UniProt Q15746); test: Inhibition of SmMLCK assessed as remaining enzyme activity at 1 uM relative to DMSO
[17] = target: TGF-beta receptor type-2 (Homo sapiens) (UniProt P37173); test: Binding affinity to TGFBR2 assessed as percentage of kinase remaining bound to the bead at 1 uM by T7 phage display based binding assay; method in brief: as §3
[18] = target: Ephrin type-B receptor 1 (Homo sapiens, UniProt P54762); test: Inhibition of EphB1 by [gamma33-P]ATP based assay
Method in brief: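 Radiometric [γ-33P]ATP kinase assay against Eph kinases, following a protocol similar to the Mg-acetate/MgATP filter-binding method.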

| Activity [1] [%] | IC50 [2] [nM] | Activity [3] [%] | Activity [4] [%] | Activity [5] [%] | Activity [6] [%] | Activity [7] [%] | Activity [8] [%] | IC50 [9] [nM] | Activity [10] [%] | Activity [12] [%] | Activity [13] [%] | IC50 [14] [nM] | Activity [15] [%] | Activity [16] [%] | Activity [17] [%] | IC50 [18] [nM] | SMILES | Activity [11] [%] |
| --- | --- | --- | --- | --- | --- | --- | --- | --- | --- | --- | --- | --- | --- | --- | --- | --- | --- | --- |
| 110 | 47 | 93 | 97 | 94 | 79 | 111 | 94 | 180 |  |  |  |  |  |  |  |  | COc1ccccc1-n1c(-c2ccccc2C)cn2c3c(=O)[nH]c(=O)n(C)c3nc12 |  |
|  | 1.6 |  |  |  |  |  |  | 5 | 99 | 80 | 96 | 2.9 | 83 | 87 | 2.4 | 1.1 | COc1ccccc1-n1c(-c2cc(O)ccc2C)cn2c3c(=O)[nH]c(=O)n(C)c3nc12 | 97 |
